In ChEMBL document CHEMBL1152781, “Design, synthesis, and structure-activity analysis of isoform-selective retinoic acid receptor beta ligands” (J Med Chem, 2009):
Values after ≈ are worked out from the molar mass of the structure shown. Values belong to the molecule of their own block, whether it stands above or below them. Active and inactive are the calls of the source. The rule behind the calls is not given here.

Key:
[1] = biological target: T1, Retinoic acid receptor beta (Homo sapiens) (UniProt P10826); experiment: Agonist activity at RARbeta2 expressed in mouse NIH3T3 cells by R-SAT assay relative to Am-580; format: functional, cell-based
T1 sequence (whole entry): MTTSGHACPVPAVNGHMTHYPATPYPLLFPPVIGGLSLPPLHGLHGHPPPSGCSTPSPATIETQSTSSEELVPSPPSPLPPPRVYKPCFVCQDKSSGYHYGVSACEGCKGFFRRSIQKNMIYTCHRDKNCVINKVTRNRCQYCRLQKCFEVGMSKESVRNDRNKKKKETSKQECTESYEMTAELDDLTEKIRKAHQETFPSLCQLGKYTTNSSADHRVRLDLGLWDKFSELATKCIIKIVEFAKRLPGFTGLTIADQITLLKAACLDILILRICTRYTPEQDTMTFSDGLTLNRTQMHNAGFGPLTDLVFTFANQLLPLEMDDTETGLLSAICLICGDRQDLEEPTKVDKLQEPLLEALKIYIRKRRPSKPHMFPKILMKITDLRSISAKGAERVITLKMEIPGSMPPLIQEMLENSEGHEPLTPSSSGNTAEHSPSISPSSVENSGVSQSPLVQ
Outline: (§1)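 High-throughput cell-proliferation functional assay (R-SAT). Efficacy is expressed relative to reference agonist AM-580, which is set to 100%. pEC50 and efficacy are means of at least three experiments ± SD. […] Where marked, efficacy is the maximum at concentrations <10 µM.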

[2] = biological target: T2, Retinoic acid receptor beta (Homo sapiens, UniProt P10826); experiment: Agonist activity at RARbeta2 expressed in mouse NIH3T3 cells by R-SAT assay; format: functional, cell-based; details: for pEC50: nih3t3
T2 sequence (P10826 whole entry): T1 sequence (whole entry)

[3] = biological target: T1, Retinoic acid receptor beta (Homo sapiens); experiment: Activity at RARbeta1 expressed in mouse NIH3T3 cells at <10 uM by R-SAT assay relative to Am-580; format: cell-based; outline: as §1
[4] = Metabolic stability in human liver microsomes assessed as intrinsic clearance; format: ADME, Microsome
Outline: (§2)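 Liver microsomes, rat or human, as stated per line. Read-out is intrinsic clearance in µL/(min·mg) protein. Hepatic extraction was calculated without correcting for the unbound fraction of drug in plasma.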

[5] = Aqueous solubility in phosphate buffer at pH 7.4; format: physicochemical
[6] = biological target: T3, Retinoic acid receptor alpha (Homo sapiens, UniProt P10276); experiment: Activity at RARalpha expressed in mouse NIH3T3 cells by R-SAT assay; format: cell-based; details: for pEC50: nih3t3
T3 sequence (P10276 whole entry): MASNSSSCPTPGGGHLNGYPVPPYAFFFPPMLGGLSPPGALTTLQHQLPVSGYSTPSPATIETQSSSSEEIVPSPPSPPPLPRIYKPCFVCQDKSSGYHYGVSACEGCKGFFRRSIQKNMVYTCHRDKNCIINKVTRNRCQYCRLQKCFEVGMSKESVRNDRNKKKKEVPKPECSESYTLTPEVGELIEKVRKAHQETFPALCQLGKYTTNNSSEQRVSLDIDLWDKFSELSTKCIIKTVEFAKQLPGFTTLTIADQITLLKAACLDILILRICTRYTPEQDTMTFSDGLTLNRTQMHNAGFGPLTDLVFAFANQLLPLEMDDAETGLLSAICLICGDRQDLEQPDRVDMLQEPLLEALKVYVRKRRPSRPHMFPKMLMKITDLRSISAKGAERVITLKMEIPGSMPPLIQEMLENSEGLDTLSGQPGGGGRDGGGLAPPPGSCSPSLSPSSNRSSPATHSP

[7] = biological target: T4, Retinoic acid receptor gamma (Homo sapiens) (UniProt P13631); experiment: Activity at RARgamma expressed in mouse NIH3T3 cells at <10 uM by R-SAT assay relative to Am-580; format: cell-based; outline: as §1
T4 sequence (whole entry): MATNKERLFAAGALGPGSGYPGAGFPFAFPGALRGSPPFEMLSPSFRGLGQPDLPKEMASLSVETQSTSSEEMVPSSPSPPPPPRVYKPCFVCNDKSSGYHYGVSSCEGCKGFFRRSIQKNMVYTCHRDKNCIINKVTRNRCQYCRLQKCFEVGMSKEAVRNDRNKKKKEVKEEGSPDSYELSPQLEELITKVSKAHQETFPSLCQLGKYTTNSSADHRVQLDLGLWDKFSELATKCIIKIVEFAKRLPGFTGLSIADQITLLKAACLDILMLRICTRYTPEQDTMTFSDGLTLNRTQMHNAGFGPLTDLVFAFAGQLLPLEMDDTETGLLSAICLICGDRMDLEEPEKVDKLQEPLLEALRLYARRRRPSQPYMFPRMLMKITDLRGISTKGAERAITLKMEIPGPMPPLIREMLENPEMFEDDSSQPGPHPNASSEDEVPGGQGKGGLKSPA

[8] = biological target: T5, Retinoic acid receptor gamma (Homo sapiens, UniProt P13631); experiment: Activity at RARgamma expressed in mouse NIH3T3 cells by R-SAT assay; format: cell-based; details: for pEC50: nih3t3
T5 sequence (P13631 whole entry): T4 sequence (whole entry)

[9] = biological target: T6, Retinoic acid receptor alpha (Homo sapiens) (UniProt P10276); experiment: Activity at RARalpha expressed in mouse NIH3T3 cells at <10 uM by R-SAT assay relative to Am-580; format: cell-based; outline: as §1
T6 sequence (whole entry): T3 sequence (P10276 whole entry)

[10] = biological target: T4, Retinoic acid receptor gamma (Homo sapiens); experiment: Activity at RARgamma expressed in mouse NIH3T3 cells by R-SAT assay relative to Am-580; format: cell-based; outline: as §1
[11] = biological target: T1, Retinoic acid receptor beta (Homo sapiens); experiment: Activity at RARbeta1 expressed in mouse NIH3T3 cells by R-SAT assay relative to Am-580; format: cell-based; outline: as §1
[12] = biological target: T2, Retinoic acid receptor beta; experiment: Activity at RARbeta1 expressed in mouse NIH3T3 cells by R-SAT assay; format: cell-based
[13] = Distribution coefficient, log D of the compound; format: physicochemical; details: octanol/water
Outline: (§3)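 Lipophilicity descriptors, cLogD at pH 7.4 and cLogP, are mostly calculated. Values in parentheses are experimentally determined.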

MCF7 [14] = experiment: Inhibition of human MCF7 cell proliferation; format: functional, cell-based
[15] = Metabolic stability in rat liver microsomes assessed as intrinsic clearance; format: ADME, Microsome; outline: as §2
NIH3T3 [16] = experiment: Selectivity for RARbeta2 expressed in mouse NIH3T3 cells over RARgamma expressed in mouse NIH3T3 cells; format: cell-based
MCF7 [17] = experiment: Inhibition of human MCF7 cell proliferation assessed as inhibition of DNA synthesis by [3H]thymidine incorporation assay; format: functional, cell-based
NIH3T3 [18] = experiment: Selectivity for RARbeta2 expressed in mouse NIH3T3 cells over RARalpha expressed in mouse NIH3T3 cells; format: cell-based
[19] = biological target: T1, Retinoic acid receptor beta (Homo sapiens); experiment: Activation of RARbeta2 expressed in HEK293 cells after 48 hrs by RARE-luciferase reporter gene assay; format: cell-based
NIH3T3 [20] = experiment: Selectivity for RARbeta2 expressed in mouse NIH3T3 cells over RARbeta1 expressed in mouse NIH3T3 cells; format: cell-based
[21] = Lipophilicity, Log P of the compound; format: physicochemical; details: octanol/water; outline: as §3
NTERA2 = experiment: Induction of neurite outgrowth in human NTERA2 cells; format: functional, cell-based
[22] = Clearance in rat; format: ADME, organism-based; details: in vivo

Efficacy [11]: 54%
Efficacy [1]: 114%
EC50 [12]: 398 nM
EC50 [8]: 158 nM
EC50 [2]: 39.8 nM
EC50 [6]: 2000 nM
Efficacy [10]: 84%
Structure (SMILES): CCCCCCCCc1ccc(-c2ccc(C(=O)O)c(F)c2)cc1

Activity [11]: inactive
Efficacy [1]: 62%
pEC50 [8]: > 5
EC50 [2]: 63.1 nM
pEC50 [6]: > 5
Activity [10]: inactive
Structure (SMILES): CCCCCCCOc1ccc(-c2ccc(C(=O)O)cc2)cc1

Activity [11]: inactive
Efficacy [1]: 72%
EC50 [2]: 31.6 nM
Structure (SMILES): CCCCCCOc1ccc(-c2ccc(C(=O)O)cc2)cc1

Activity [1]: inactive
pEC50 [2]: > 5
Structure (SMILES): CCCCCCCOc1nc(-c2ccc(C(=O)O)cc2)sc1C

Efficacy [11]: 52%
microsomal CLint [15]: 10 µL/min/mg
Efficacy [1]: 106%
clearance [22]: 41 mL/min/kg
EC50 [12]: 398 nM
EC50 [8]: 501 nM
microsomal CLint [4]: 36 µL/min/mg
EC50 [6]: 631 nM
Efficacy [10]: 48%
Structure (SMILES): CCCCOCCOc1nc(-c2ccc(C(=O)O)c(F)c2)sc1C

Efficacy [1]: 41%
EC50 [2]: 251 nM
Structure (SMILES): CCCCOCCOc1cc(C)c(-c2ccc(C(=O)O)cc2)cc1C

Activity [1]: inactive
pEC50 [2]: > 5
Structure (SMILES): CCCCCCNC(=O)COc1ccc(-c2ccc(C(=O)O)cc2)cc1

Efficacy [11]: 49%
Efficacy [1]: 70%
EC50 [12]: 1000 nM
EC50 [2]: 100 nM
Structure (SMILES): CCCCCCCCOc1ccc(-c2ccc(C(=O)O)cc2)cc1

Efficacy [11]: 45%
Efficacy [1]: 99%
EC50 [12]: 1260 nM
EC50 [2]: 79.4 nM
Efficacy [7]: 54%
Structure (SMILES): CCCCOCCOc1nc(-c2ccc(C(=O)O)cc2)sc1C

Second part, the molecule before the results:

Structure (SMILES): CCCCCCCCc1ccc(-c2ccc(C(=O)O)c(C)c2)cc1
Efficacy [1]: 84%
EC50 [2]: 631 nM

Structure (SMILES): CCCCOCCOc1ccc(-c2ccc(C(=O)O)c(F)c2)cc1
Efficacy [1]: 108%
Efficacy [3]: 36%
EC50 [2]: 20 nM
microsomal CLint [4]: 8 µL/min/mg
solubility [5]: 20 µg/mL (≈ 60.2 µM)
EC50 [6]: 1580 nM
Efficacy [7]: 37%

Structure (SMILES): CCCCCCCc1ccc(-c2ccc(C(=O)O)c(F)c2)cc1
Efficacy [1]: 50%
EC50 [2]: 126 nM

Structure (SMILES): CCCCCCNC(=O)COc1nc(-c2ccc(C(=O)O)cc2)sc1C
Efficacy [1]: 85%
Efficacy [3]: 42%
EC50 [8]: 631 nM
EC50 [2]: 39.8 nM
Efficacy [9]: 35%
Efficacy [10]: 63%

Structure (SMILES): CCCCCCCCc1ccc(-c2ccc(C(=O)O)cc2C)cc1
Efficacy [1]: 37%
EC50 [2]: 100 nM

Structure (SMILES): CCCCCCCc1ccc(-c2ccc(C(=O)O)cc2C)cc1
Activity [1]: inactive
pEC50 [2]: > 5

Structure (SMILES): CCCCCCCCc1ccc(-c2ccc(C(=O)O)s2)cc1
Activity [1]: inactive
pEC50 [2]: > 5

Structure (SMILES): CCCCCCCc1ccc(-c2ccc(C(=O)O)s2)cc1
Activity [1]: inactive
pEC50 [2]: > 5

Structure (SMILES): CCCCCCCCc1ccc(-c2ccc(C(=O)O)cc2)cc1
Efficacy [11]: 29%
logD [13]: 4.5
Activity (MCF7 [14]): Dose-dependent effect
microsomal CLint [15]: 5 µL/min/mg
fold change (FC) (NIH3T3 [16]): 100
Activity (MCF7 [17]): Active
fold change (FC) (NIH3T3 [18]): 100
EC50 [12]: 2000 nM
Activity [19]: Active
fold change (FC) (NIH3T3 [20]): 100
logP [21]: 7.9
microsomal CLint [4]: 5 µL/min/mg
Activity (NTERA2): Active
solubility [5]: < 1 µg/mL
EC50 [6]: 2510 nM
Efficacy [7]: 31%

Structure (SMILES): CCOCCOc1nc(-c2ccc(C(=O)O)cc2)sc1C
Efficacy [1]: 78%
EC50 [2]: 63.1 nM

Structure (SMILES): CC1(C)CCC(C)(C)c2cc(C(=O)Nc3ccc(C(=O)O)cc3)ccc21
Efficacy [10]: 99%

Structure (SMILES): CCCCOCCOc1ccc(-c2ccc(C(=O)O)cc2)cc1
Activity [11]: inactive
Efficacy [1]: 78%
pEC50 [8]: > 5
EC50 [2]: 63.1 nM
pEC50 [6]: > 5
Activity [10]: inactive

Structure (SMILES): CCCCCCCCc1ccc(-c2ccc(C(=O)O)cc2F)cc1
Efficacy [1]: 85%
EC50 [2]: 100 nM

Structure (SMILES): CCCCCCCc1cnc(-c2ccc(C(=O)O)cc2)nc1
Efficacy [1]: 93%
EC50 [2]: 1000 nM

Structure (SMILES): CC(C)CCCCOc1ccc(-c2ccc(C(=O)O)cc2)cc1
Efficacy [1]: 75%
Efficacy [3]: 28%
pEC50 [6]: > 5
Efficacy [7]: 31%

Structure (SMILES): CCCCCCCc1ccc(-c2ccc(C(=O)O)cc2)cc1
Efficacy [11]: 230%

Structure (SMILES): CCCOCCOc1nc(-c2ccc(C(=O)O)cc2)sc1C
Efficacy [1]: 100%
EC50 [2]: 126 nM
